In ChEMBL document CHEMBL1155438, “Design and syntheses of permethyl ningalin B analogues: potent multidrug resistance (MDR) reversal agents of cancer cells” (J Med Chem, 2010):
Activity calls are given as the source filed them. No cut-off for these calls is given here.

Legend:
[1] = target: T1, ATP-dependent translocase ABCB1 (Homo sapiens, UniProt P08183); assay: Inhibition of P-gp-mediated paclitaxel-resistance in P-glycoprotein-expressing human LCC-6 cells assessed as fold decrease in paclitaxel IC50 for cytotoxic activity at 1 uM after 5 days by MTS assay relative to control; type: cell-based; conditions: lcc-6, 120 h
T1 sequence (P08183 whole entry): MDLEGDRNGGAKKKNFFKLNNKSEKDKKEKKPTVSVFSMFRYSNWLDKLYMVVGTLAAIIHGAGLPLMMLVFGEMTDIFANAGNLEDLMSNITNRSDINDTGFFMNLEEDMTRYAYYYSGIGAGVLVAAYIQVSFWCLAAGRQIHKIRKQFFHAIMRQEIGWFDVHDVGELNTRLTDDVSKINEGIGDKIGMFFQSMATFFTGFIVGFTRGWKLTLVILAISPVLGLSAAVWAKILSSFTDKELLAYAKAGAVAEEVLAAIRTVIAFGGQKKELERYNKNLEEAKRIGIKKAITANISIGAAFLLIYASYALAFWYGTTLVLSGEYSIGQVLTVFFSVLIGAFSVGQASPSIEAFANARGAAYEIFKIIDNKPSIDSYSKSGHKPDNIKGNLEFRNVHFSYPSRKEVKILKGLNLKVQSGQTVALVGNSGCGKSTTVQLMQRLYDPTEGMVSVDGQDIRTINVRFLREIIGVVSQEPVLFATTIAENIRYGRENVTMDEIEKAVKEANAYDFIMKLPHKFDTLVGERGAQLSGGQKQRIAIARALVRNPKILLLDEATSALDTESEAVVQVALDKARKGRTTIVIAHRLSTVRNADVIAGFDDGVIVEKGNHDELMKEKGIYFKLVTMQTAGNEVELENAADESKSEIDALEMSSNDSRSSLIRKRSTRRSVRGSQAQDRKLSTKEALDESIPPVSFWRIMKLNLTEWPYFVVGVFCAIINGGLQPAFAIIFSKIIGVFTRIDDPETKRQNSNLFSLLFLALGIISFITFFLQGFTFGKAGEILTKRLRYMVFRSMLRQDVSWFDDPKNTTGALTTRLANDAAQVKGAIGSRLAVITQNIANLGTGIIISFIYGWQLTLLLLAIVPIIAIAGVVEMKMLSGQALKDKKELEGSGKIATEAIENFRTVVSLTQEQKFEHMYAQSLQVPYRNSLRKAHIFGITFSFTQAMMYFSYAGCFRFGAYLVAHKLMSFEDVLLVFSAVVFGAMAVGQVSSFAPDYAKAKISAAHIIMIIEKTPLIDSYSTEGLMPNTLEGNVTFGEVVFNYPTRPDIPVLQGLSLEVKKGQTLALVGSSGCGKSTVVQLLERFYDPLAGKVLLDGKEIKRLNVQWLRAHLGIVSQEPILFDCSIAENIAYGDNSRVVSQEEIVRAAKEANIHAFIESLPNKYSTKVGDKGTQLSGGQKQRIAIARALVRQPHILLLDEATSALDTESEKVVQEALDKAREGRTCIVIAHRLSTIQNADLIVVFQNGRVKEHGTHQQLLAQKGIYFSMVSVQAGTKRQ
Outline: (§1)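 ABCB1-transfected LCC6MDR cells (6000 per well) given serial paclitaxel, doxorubicin or vincristine with or without 1 μM modulator for 5 days at 37 °C. MTS/PMS added for 2 h, absorbance 490 nm. IC50 from dose-response curves. RF = IC50 without modulator / IC50 with modulator; mean ± SEM.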

[2] = Cytotoxicity against multidrug-resistant human LCC-6 cells after 3 days by MTS assay; type: cell-based; conditions: LCC-6, 72 h
L929 = assay: Cytotoxicity against mouse L929 cells after 3 days by MTS assay; type: cell-based; conditions: L929, 72 h
[3] = Cytotoxicity against wild type human LCC-6 cells after 3 days by MTS assay; type: cell-based; conditions: LCC-6, 72 h
[4] = target: T1, ATP-dependent translocase ABCB1; assay: Inhibition of P-gp-mediated paclitaxel-resistance in P-glycoprotein-expressing human LCC-6 cells assessed as fractional inhibitory concentration index at 0.5 uM after 5 days by MTS assay in presence of 1-(3,4,5-Trimethoxybenzyl)-3,4-bis(3,4-dimethoxyphenyl)-1H-pyrrole-2,5-dione; type: cell-based; conditions: lcc-6, 120 h
Outline: (§2)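 LCC6MDR cells (6000 per well) given two modulators at 0.5 μM each, with serial paclitaxel, doxorubicin or vincristine, for 5 days at 37 °C. IC50 by MTS absorbance at 490 nm. FIC values come from IC50 relative to each modulator alone at 1 μM, and FICI is the sum (modified Chou–Talalay). Synergy: FICI ≤0.5; additive: 0.5–4; antagonism: >4.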

[5] = target: T1, ATP-dependent translocase ABCB1; assay: Inhibition of P-gp-mediated paclitaxel-resistance in P-glycoprotein-expressing human LCC-6 cells assessed as fractional inhibitory concentration index at 0.5 uM after 5 days by fraction affected plot assay in presence of 1-(3,4,5-Trimethoxybenzyl)-3,4-bis(3,4-dimethoxyphenyl)-1H-pyrrole-2,5-dione; type: cell-based; conditions: lcc-6, 120 h
[6] = target: T1, ATP-dependent translocase ABCB1; assay: Inhibition of P-gp-mediated doxorubicin-resistance in P-glycoprotein-expressing human LCC-6 cells assessed as fold decrease in doxorubicin IC50 for cytotoxic activity at 1 uM after 5 days by MTS assay; type: cell-based; conditions: lcc-6, 120 h; outline: as §1
[7] = target: T1, ATP-dependent translocase ABCB1; assay: Inhibition of P-gp-mediated vincristine-resistance in P-glycoprotein-expressing human LCC-6 cells assessed as fold decrease in vincristine IC50 for cytotoxic activity at 1 uM after 5 days by MTS assay; type: cell-based; conditions: lcc-6, 120 h; outline: as §1
[8] = target: T1, ATP-dependent translocase ABCB1; assay: Inhibition of P-gp-mediated doxorubicin-resistance in P-glycoprotein-expressing human LCC-6 cells assessed as fractional inhibitory concentration index at 0.5 uM after 5 days by MTS assay in presence of 1-(3,4,5-Trimethoxybenzyl)-3,4-bis(3,4-dimethoxyphenyl)-1H-pyrrole-2,5-dion; type: cell-based; conditions: lcc-6, 120 h; outline: as §2
[9] = target: T1, ATP-dependent translocase ABCB1; assay: Inhibition of P-gp-mediated vincristine-resistance in P-glycoprotein-expressing human LCC-6 cells assessed as fractional inhibitory concentration index at 0.5 uM after 5 days by MTS assay in presence of 1-(3,4,5-Trimethoxybenzyl)-3,4-bis(3,4-dimethoxyphenyl)-1H-pyrrole-2,5-dione; type: cell-based; conditions: lcc-6, 120 h; outline: as §2
LCC-6 = assay: Increase in doxorubicin concentration in wild type human LCC-6 cells at 3 uM after 150 mins by spectrofluorimetry; type: functional, cell-based
Outline: (§3)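 Cells (1 × 10⁶ LCC6 or LCC6MDR) incubated with 20 μM doxorubicin plus modulator for 150 min at 37 °C; 0.4% DMSO as negative control. Cells washed in cold PBS pH 7.4 and lysed in 0.75 M HCl/0.2% Triton X-100 in isopropanol. Supernatant doxorubicin fluorescence read at ex 460/em 610 nm. Duplicate, repeated twice; mean ± SEM.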

[10] = target: T1, ATP-dependent translocase ABCB1; assay: Inhibition of P-gp-mediated doxorubicin-resistance in P-glycoprotein-expressing human LCC-6 cells assessed as increase in intracellular doxorubicin accumulation at 3 uM after 150 mins by spectrofluorimetry relative to control; type: cell-based; conditions: lcc-6, 2.5 h; outline: as §3
[11] = target: T1, ATP-dependent translocase ABCB1; assay: Inhibition of P-gp-mediated doxorubicin-resistance in P-glycoprotein-expressing human LCC-6 cells assessed as increase in intracellular doxorubicin accumulation at 0.25 to 3 uM after 150 mins by spectrofluorimetry; type: cell-based; conditions: lcc-6, 2.5 h; outline: as §3
[12] = target: T1, ATP-dependent translocase ABCB1; assay: Inhibition of P-gp-mediated doxorubicin-resistance in P-glycoprotein-expressing human LCC-6 cells assessed as increase in intracellular doxorubicin accumulation at 8 to 16 uM after 150 mins by spectrofluorimetry; type: cell-based; conditions: lcc-6, 2.5 h; outline: as §3
[13] = Noncompetitive inhibition of P-gp-mediated doxorubicin transport in multidrug-resistant human LCC-6 cells after 150 mins by dixon plot analysis; type: cell-based
Outline: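 LCC6MDR cells (1 × 10⁶) incubated with doxorubicin at 1.5, 4.4, 13.3 or 40 μM and modulator at 0, 0.5, 1 or 2 μM for 150 min at 37 °C. Lysis and fluorescence done as in the accumulation assay. Ki taken from a Dixon plot of reciprocal retention rate vs modulator concentration. Slope replot vs 1/[doxorubicin] used to assign mechanism. Two to four experiments.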

SMILES	fold change (FC) [1]	IC50 [2]	IC50 (L929)	IC50 [3]	other results
COc1ccc(C2=C(c3ccc(OC)c(OC)c3)C(=O)N(CCO)C2=O)cc1OC	1.8	84 µM	> 100 µM		
COc1ccc(C2=C(c3ccc(OC)c(OC)c3)C(=O)N(CC(=O)c3ccccc3)C2=O)cc1OC	3.9	> 100 µM	> 100 µM		
COc1ccc(C2=C(c3ccc(OC)c(OC)c3)C(=O)N(CCCN3C(=O)C(c4ccc(OC)c(OC)c4)=C(c4ccc(OC)c(OC)c4)C3=O)C2=O)cc1OC	5.2	> 100 µM	> 100 µM	> 100 µM	
COc1ccc(C(=O)CN2C(=O)C(c3ccc(OC)c(OC)c3)=C(c3ccc(OC)c(OC)c3)C2=O)cc1OC	8.2	> 100 µM	> 100 µM	> 100 µM	fractional inhibitory concentration index (FICI) [4]: 2.05; fractional inhibitory concentration index (FICI) [5]: 2.05
COc1ccc(C(=O)CN2C(=O)C(c3ccc(OC)c(OC)c3)=C(c3ccc(OC)c(OC)c3)C2=O)cc1	9.9	90 µM	> 100 µM	> 100 µM	fractional inhibitory concentration index (FICI) [4]: 0.42; fold change (FC) [6]: 5.2; fold change (FC) [7]: 9.3; fractional inhibitory concentration index (FICI) [8]: 1.26; fractional inhibitory concentration index (FICI) [9]: 0.89; Activity (LCC-6): inactive; fold change (FC) [10]: 2.1; Activity [11]: Active; Activity [12]: Not Active; Ki [13]: 5.4 µM; fractional inhibitory concentration index (FICI) [5]: 0.42
COc1ccc(CN2C(=O)C(c3ccc(OC)c(OC)c3)=C(c3ccc(OC)c(OC)c3)C2=O)cc1OC	12.4	> 100 µM	> 100 µM	> 100 µM	fractional inhibitory concentration index (FICI) [4]: 2.21; fractional inhibitory concentration index (FICI) [5]: 2.21
COc1ccc(C2=C(c3ccc(OC)c(OC)c3)C(=O)N(CCCc3cc(OC)c(OC)c(OC)c3)C2=O)cc1OC	4.7	> 100 µM	> 100 µM	> 100 µM	
COc1ccc(C2=C(c3ccc(OC)c(OC)c3)C(=O)N(Cc3ccccc3)C2=O)cc1OC	7.9				
COc1ccc(CN2C(=O)C(c3ccc(OC)c(OC)c3)=C(c3ccc(OC)c(OC)c3)C2=O)cc1	9.3	> 100 µM	> 100 µM	> 100 µM	
COc1ccc(C2=C(c3ccc(OC)c(OC)c3)C(=O)N(CCc3cc(OC)c(OC)c(OC)c3)C2=O)cc1OC	4.5	> 100 µM	> 100 µM	> 100 µM	
COc1ccc(C2=C(c3ccc(OC)c(OC)c3)C(=S)N(Cc3ccccc3)C2=O)cc1OC	3.4	> 100 µM	> 100 µM		
COc1ccc(CCN2C(=O)C(c3ccc(OC)c(OC)c3)=C(c3ccc(OC)c(OC)c3)C2=O)cc1	10.7	18 µM	21.6 µM	32.5 µM	fractional inhibitory concentration index (FICI) [4]: 1.61; fractional inhibitory concentration index (FICI) [5]: 1.61
COc1ccc(C2=C(c3ccc(OC)c(OC)c3)C(=O)N(CCc3ccccc3)C2=O)cc1OC	3.6	> 100 µM	> 100 µM		
COc1ccc(C2=C(c3ccc(OC)c(OC)c3)C(=S)N(CCc3cc(OC)c(OC)c(OC)c3)C2=O)cc1OC	2.8				
COc1ccc(CCN2C(=O)C(c3ccc(OC)c(OC)c3)=C(c3ccc(OC)c(OC)c3)C2=O)cc1OC	6.9	> 100 µM	> 100 µM	> 100 µM	
COc1ccc(C2=C(c3ccc(OC)c(OC)c3)C(=O)N(CCN3C(=O)C(c4ccc(OC)c(OC)c4)=C(c4ccc(OC)c(OC)c4)C3=O)C2=O)cc1OC	1.4	> 100 µM	> 100 µM		
COc1ccc(C2=C(c3ccc(OC)c(OC)c3)C(=O)N(Cc3cc(OC)c(OC)c(OC)c3)C2=O)cc1OC	18.2	> 100 µM	> 100 µM	> 100 µM	fold change (FC) [6]: 9.5; fold change (FC) [7]: 14.6; Activity (LCC-6): inactive; fold change (FC) [10]: 3; Activity [11]: Active; Activity [12]: Not Active; Ki [13]: 5.5 µM
COc1ccc(C2=C(c3ccc(OC)c(OC)c3)C(=O)N(CN3C(=O)C(c4ccc(OC)c(OC)c4)=C(c4ccc(OC)c(OC)c4)C3=O)C2=O)cc1OC	8	> 100 µM	> 100 µM	> 100 µM	
COc1ccc(C2=C(c3ccc(OC)c(OC)c3)C(=O)N(C/C=C/c3cc(OC)c(OC)c(OC)c3)C2=O)cc1OC	6.2	> 100 µM	> 100 µM	> 100 µM	
C/C=C/C[C@@H](C)C(=O)[C@H]1C(=O)N[C@@H](C(C)C)C(=O)N(C)CC(=O)N(C)[C@@H](CC(C)C)C(=O)N[C@@H](C(C)C)C(=O)N(C)[C@@H](CC(C)C)C(=O)N[C@@H](C)C(=O)N[C@H](C)C(=O)N(C)[C@@H](CC(C)C)C(=O)N(C)[C@@H](CC(C)C)C(=O)N(C)[C@@H](C(C)C)C(=O)N1C [VALSPODAR]	101.8				
COc1ccc(-c2cn(Cc3cc(OC)c(OC)c(OC)c3)c(OCc3cc(OC)c(OC)c(OC)c3)c2-c2ccc(OC)c(OC)c2)cc1OC	1.6	> 100 µM	> 100 µM	> 100 µM	
